Active and inactive are the calls of the source.
Assays:
Mus musculus [1] = test: Antitumor activity (treated/control) against mice bearing B16 melanoma implanted ip on day 0, after treatment with 3 ip doses 0.0063 mg/kg on day 1,5,9 when tumor had become systemic.; type: functional; settings: route intraperitoneal
Summary of the method: (§1)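 Mice tumour-implanted on day 0 as in the P388 ip screen. Dosing was iv for P388 (day 1), po for P388 (days 1, 5, 9), and ip for L1210 (day 1) and for B16 melanoma (days 1, 5, 9). Efficacy is T/C % of mean survival time of treated over control mice, at the optimum dose.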

Mus musculus [2] = test: Antitumor activity (treated/control) against mice bearing L1210 leukemia implanted ip on day 0, after treatment with single ip dose 0.025 mg/kg on day 1.; type: functional; settings: route intraperitoneal; summary of the method: as §1
Nucleic Acid [3] = test: Inhibition of [3H]uridine incorporation into proliferating L1210 cells.; type: functional, cell-based; settings: Mus musculus
Summary of the method: (§2)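 Actively growing L1210 cells in culture were exposed to drug, which was first dissolved in Me2SO and diluted to 1% Me2SO final. Incorporation of [3H]thymidine into DNA or [3H]uridine into RNA was measured. ED50 is the drug concentration giving 50% inhibition.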

Calf thymus DNA [4] = test: (§3) Effect on thermal denaturation temperature (delta Tm) of helical DNA; type: functional; settings: Bos taurus
Summary of the method: (§4)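 Calf thymus DNA with drug at 5.2 X 10^-6 M in 0.01 M phosphate buffer pH 7 containing EDTA and 5% Me2SO. ΔTm is the thermal denaturation temperature of the DNA–drug complex minus that of DNA alone. Values <1 count as insignificant binding.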

Mus musculus [5] = test: Antitumor activity (treated/control) against mice bearing P388 leukemia implanted ip on day 0, after treatment with single iv dose 0.05 mg/kg on day 1.; type: functional; summary of the method: as §1
Mus musculus [6] = test: Antitumor activity (treated/control) against mice bearing P388 leukemia implanted ip on day 0, after treatment with three po doses 0.1 mg/kg on days1,5,9 when the tumor had become systemic; type: functional; summary of the method: as §1
Nucleic Acid [7] = test: Inhibition of [3H]thymidine incorporation into proliferating L1210 cells.; type: functional, cell-based; settings: Mus musculus; summary of the method: as §2
Calf thymus DNA [8] = test: Change in thermal denaturation temperature of calf thymus DNA; type: nucleic-acid assay; settings: Bos taurus; summary of the method: as §4
Mus musculus [9] = test: Antitumor activity against mice baering P388 leukemia (10e6 cells) implanted ip on day 0, after treatment with single ip dose 0.4 mg/kg on day 1.; type: functional; settings: route intraperitoneal
Mus musculus [10] = test: Antitumor activity against mice baering P388 leukemia (10e6 cells) implanted ip on day 0, after treatment with three ip doses (0.2 mg/kg) on day 5,9,13 when tumor became systemic.; type: functional
Summary of the method: (§5)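 Mice implanted ip with 10^6 P388 leukemia cells on day 0, then dosed ip either once on day 1 or on days 5, 9 and 13 once the tumour was systemic. Efficacy is T/C, the mean survival time of treated over control mice, expressed as %. T/C > 120% counts as active. The optimum dose is reported.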

Mus musculus [11] = test: Antitumor activity against mice baering P388 leukemia (10e6 cells) implanted ip on day 0, after treatment with single ip dose 0.05 mg/kg on day 1.; type: functional; settings: route intraperitoneal; summary of the method: as §5
[12] = Partition coefficient (log P) was the log of ratio of concentration in octanol / water partitioned concentration in phosphate buffer at pH 7.4.; type: physicochemical
Mus musculus [13] = test: Antitumor activity against mice bearing L1210 leukemia implanted ip on day 0, after treatment with single ip dose 10 mg/kg on day 1.; type: functional; settings: route intraperitoneal
Mus musculus [14] = test: Antitumor activity against mice baering P388 leukemia (10e6 cells) implanted ip on day 0, after treatment with single ip dose 7.5 mg/kg on day 1.; type: functional; settings: route intraperitoneal
Mus musculus [15] = test: Antitumor activity against mice bearing P388 leukemia implanted ip on day 0, after treatment with three po doses on day 1,5,9 when the tumor had become systemic; Inactive; type: functional, organism-based
Mus musculus [16] = test: Antitumor activity against mice bearing P388 leukemia implanted ip on day 0, after treatment with single iv dose 10 mg/kg on day 1.; type: functional
Mus musculus [17] = test: Antitumor activity against mice baering P388 leukemia (10e6 cells) implanted ip on day 0, after treatment with three ip doses (8 mg/kg) on day 5,9,13 when tumor became systemic.; type: functional
Mus musculus [18] = test: Antitumor activity against mice bearing B16 melanoma implanted ip on day 0, after treatment with three ip doses 10 mg/kg on day 1,5,9 when tumor had become systemic.; type: functional; settings: route intraperitoneal
Mus musculus [19] = test: Antitumor activity against mice baering P388 leukemia (10e6 cells) implanted ip on day 0, after treatment with single ip dose 0.25 mg/kg on day 1.; type: functional; settings: route intraperitoneal; summary of the method: as §5
Mus musculus [20] = test: Antitumor activity against mice baering P388 leukemia (10e6 cells) implanted ip on day 0, after treatment with three ip doses (0.5 mg/kg) on day 5,9,13 when tumor became systemic.; type: functional
Calf thymus DNA [21] = test: as §3; type: nucleic-acid assay; settings: Bos taurus
Summary of the method: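 ΔTm was taken as the Tm of the drug–calf thymus DNA complex minus the Tm of DNA alone. Drug was at 5.2 × 10^-6 M in 0.01 M phosphate buffer (pH 7) containing EDTA and 5% Me2SO. Values below 1 were considered insignificant binding.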

Mus musculus [22] = test: Antitumor activity against mice baering P388 leukemia (10e6 cells) implanted ip on day 0, after treatment with three ip doses (50 mg/kg) on day 5,9,13 when tumor became systemic.; type: functional; summary of the method: as §5
Mus musculus [23] = test: Antitumor activity against mice baering P388 leukemia (10e6 cells) implanted ip on day 0, after treatment with single ip dose 4.0 mg/kg on day 1.; type: functional; settings: route intraperitoneal; summary of the method: as §5

Row | SMILES | ED50 (Nucleic Acid [3]) [nM] | ED50 (Nucleic Acid [7]) [nM] | ΔTm (Calf thymus DNA [8]) [°C] | logD [12] | other results
1 | COc1cccc2c1C(=O)c1c(O)c3c(c(O)c1C2=O)C[C@@](O)(C(=O)CO)CC3OC1CC(N2CCOCC2C#N)C(O)C(C)O1 (stereo not given in full) | 0.53 | 3 |  |  | T/C (Mus musculus [1]): >148%; T/C (Mus musculus [2]): 164%; ΔTm (Calf thymus DNA [4]): 8.7 °C; T/C (Mus musculus [5]): 152%; T/C (Mus musculus [6]): >158%
2 | COc1cccc2c1C(=O)c1c(O)c3c(c(O)c1C2=O)C[C@@](O)(C(O)CO)CC3OC1CC(N2CCOCC2)C(O)C(C)O1.Cl (stereo not given in full) | 3300 | 7500 | 3.9 |  | T/C (Mus musculus [9]): >145%
3 | COc1cccc2c1C(=O)c1c(O)c3c(c(O)c1C2=O)C[C@@](O)(C(C)O)CC3OC1CC(N2CCOCC2C#N)C(O)C(C)O1 (stereo not given in full) | 2 | 19 | 4.2 |  | 
4 | COc1cccc2c1C(=O)c1c(O)c3c(c(O)c1C2=O)C[C@@](O)(C(O)CO)CC3OC1CC(N2CCOCC2C#N)C(O)C(C)O1 (stereo not given in full) | 3 | 21 | 4.5 | 1.56 | T/C (Mus musculus [10]): 150%; T/C (Mus musculus [11]): 183%
5 | COc1cccc2c1C(=O)c1c(O)c3c(c(O)c1C2=O)C[C@@](O)(C(=O)CO)C[C@@H]3O[C@H]1C[C@H](N)[C@H](O)[C@H](C)O1.Cl [DOXORUBICIN HYDROCHLORIDE] | 580 | 1600 | 12.8 |  | T/C (Mus musculus [13]): 185%; T/C (Mus musculus [14]): 252%; T/C (Mus musculus [15]): inactive; T/C (Mus musculus [16]): 178%; T/C (Mus musculus [17]): 160%; T/C (Mus musculus [18]): 278%
6 | COc1cccc2c1C(=O)c1c(O)c3c(c(O)c1C2=O)C[C@@](O)(C(=O)CO)CC3OC1CC(N2CCOCC2)C(O)C(C)O1.Cl (stereo not given in full) | 170 | 710 | 9.6 | 1.73 | T/C (Mus musculus [11]): 182%
7 | COc1cccc2c1C(=O)c1c(O)c3c(c(O)c1C2=O)C[C@@](O)(C(C)O)CC3OC1CC(N2CCOCC2)C(O)C(C)O1 (stereo not given in full) | 530 | 2200 | 4.1 | 2.03 | 
8 | COc1cccc2c1C(=O)c1c(O)c3c(c(O)c1C2=O)C[C@@](O)(C(C)=O)CC3OC1CC(N2CCOCC2)C(O)C(C)O1.Cl (stereo not given in full) | 100 | 760 | 6.6 | 2.31 | T/C (Mus musculus [19]): 155%
9 | COc1cccc2c1C(=N)c1c(O)c3c(c(O)c1C2=O)C[C@@](O)(C(=O)CO)CC3OC1CC(N2CCOCC2C#N)C(O)C(C)O1 (stereo not given in full) | 4.7 | 31 |  | 1.97 | T/C (Mus musculus [20]): 157%; ΔTm (Calf thymus DNA [21]): 3.2 °C
10 | COc1cccc2c1C(=N)c1c(O)c3c(c(O)c1C2=O)C[C@@](O)(C(O)CO)CC3OC1CC(N2CCOCC2)C(O)C(C)O1.Cl (stereo not given in full) | 24000 | > 100000 | 1.6 | 1.43 | T/C (Mus musculus [22]): >161%
11 | COc1cccc2c1C(=N)c1c(O)c3c(c(O)c1C2=O)C[C@@](O)(C(O)CO)CC3OC1CC(N2CCOCC2C#N)C(O)C(C)O1 (stereo not given in full) | 75 | 580 |  |  | ΔTm (Calf thymus DNA [21]): 0.8 °C
12 | COc1cccc2c1C(=O)c1c(O)c3c(c(O)c1C2=O)C[C@@](O)(C(C)=O)C[C@@H]3O[C@H]1C[C@H](N)[C@H](O)[C@H](C)O1.Cl [DAUNORUBICIN HYDROCHLORIDE] | 330 | 660 | 10.5 | 0.66 | T/C (Mus musculus [17]): 130%
13 | COc1cccc2c1C(=O)c1c(O)c3c(c(O)c1C2=O)C[C@@](O)(C(C)=O)CC3OC1CC(N2CCOCC2C#N)C(O)C(C)O1 (stereo not given in full) | 2 | 12 | 6.3 |  | T/C (Mus musculus [19]): 175%
14 | COc1cccc2c1C(=N)c1c(O)c3c(c(O)c1C2=O)C[C@@](O)(C(=O)CO)CC3OC1CC(N2CCOCC2)C(O)C(C)O1.Cl (stereo not given in full) | 1300 | 2600 | 4.3 | 1.8 | T/C (Mus musculus [23]): >215%
